Reference: ChEMBL document CHEMBL1138555, “N-acylated and N,N'-diacylated imidazolidine-2-thione derivatives and N,N'-diacylated tetrahydropyrimidine-2(1H)-thione analogues: synthesis and antiproliferative activity” (Eur J Med Chem, 2009)

Assays:
HOP-92 = test: Growth inhibition of human HOP92 cells after 48 hrs by sulforhodamine B assay; format: functional; settings: HOP-92, 48 h
Outline: (§1)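 NCI screen panel. Five 10-fold concentrations from 10^-4 to 10^-8 M. Exposure for the last 48 h of a 72 h incubation. Growth estimated by sulforhodamine B protein assay. GI50 is the concentration giving 50% growth inhibition. Where that level was not reached or was exceeded, the value is given as above or below the highest or lowest concentration tested.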

MOLT-4 = test: Growth inhibition of human MOLT4 cells after 48 hrs by sulforhodamine B assay; format: functional; settings: MOLT-4, 48 h; outline: as §1
A498 = test: Growth inhibition of human A498 cells after 48 hrs by sulforhodamine B assay; format: functional; settings: A498, 48 h; outline: as §1
MT4 = test: Antiproliferative activity against human MT4 cells assessed as reduction of growth by MTT assay; format: functional, cell-based
Outline: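 MT-4 lymphoblastoid T cells (ATCC) in RPMI 1640 with 10% FCS, penicillin/streptomycin, checked for mycoplasma. 1 × 10⁴ mock-infected cells per well with serial dilutions from a 100 mM DMSO stock. Incubated 4 days at 37 °C, viable cells counted by MTT. IC50 versus untreated controls by linear regression. Mean of three separate experiments.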

[1] = Growth inhibition of human Hs 578T cells after 48 hrs by sulforhodamine B assay; format: functional; outline: as §1
Malme-3M = test: Growth inhibition of human MALME-3M cells after 48 hrs by sulforhodamine B assay; format: functional; outline: as §1
MDA-MB-435 = test: Growth inhibition of human MDA-MB-435 cells after 48 hrs by sulforhodamine B assay; format: functional; settings: MDA-MB-435, 48 h; outline: as §1
MDA-MB-231 = test: Growth inhibition of human MDA-MB-231 cells after 48 hrs by sulforhodamine B assay; format: functional; settings: MDA-MB-231, 48 h; outline: as §1
COLO 205 = test: Growth inhibition of human COLO205 cells after 48 hrs by sulforhodamine B assay; format: functional; settings: COLO 205, 48 h; outline: as §1
UACC-257 = test: Growth inhibition of human UACC257 cells after 48 hrs by sulforhodamine B assay; format: functional; settings: UACC-257, 48 h
Outline: (§2)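 NCI in vitro panel screen. Compounds tested at five 10-fold dilutions, 10^-4 to 10^-8 M. Cells in 96-well plates were exposed for the last 48 h of a 72 h incubation. Viability/growth was read by sulforhodamine B protein assay. GI50 is the concentration giving 50% growth inhibition. Values beyond the tested range are reported as greater or less than the maximum or minimum concentration.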

TK-10 = test: Growth inhibition of human TK10 cells after 48 hrs by sulforhodamine B assay; format: functional; settings: TK-10, 48 h; outline: as §2
NCI-H322M = test: Growth inhibition of human NCI-H322M cells after 48 hrs by sulforhodamine B assay; format: functional; outline: as §1
SF-295 = test: Growth inhibition of human SF295 cells after 48 hrs by sulforhodamine B assay; format: functional; settings: SF-295, 48 h; outline: as §1
T47D = test: Growth inhibition of human T47D cells after 48 hrs by sulforhodamine B assay; format: functional; outline: as §2
HL-60(TB) = test: Growth inhibition of human HL-60(TB) cells after 48 hrs by sulforhodamine B assay; format: functional; settings: HL-60, 48 h
Outline: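 NCI 60-cell-line screen protocol: cells exposed to compound at five 10-fold dilutions from 10^-4 to 10^-8 M for the last 48 h of a 72 h incubation. Sulforhodamine B protein assay estimated viability/growth. GI50 (50% growth inhibition) derived; where not reached or exceeded, reported as greater or less than the highest or lowest concentration tested.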

OVCAR-8 = test: Growth inhibition of human OVCAR8 cells after 48 hrs by sulforhodamine B assay; format: functional; settings: OVCAR-8, 48 h; outline: as §1
OVCAR-4 = test: Growth inhibition of human OVCAR4 cells after 48 hrs by sulforhodamine B assay; format: functional; settings: OVCAR-4, 48 h; outline: as §1
HT-29 = test: Growth inhibition of human HT-29 cells after 48 hrs by sulforhodamine B assay; format: functional; settings: HT-29, 48 h; outline: as §1
SNB-75 = test: Growth inhibition of human SNB75 cells after 48 hrs by sulforhodamine B assay; format: functional; settings: SNB-75, 48 h; outline: as §2
HCT-15 = test: Growth inhibition of human HCT15 cells after 48 hrs by sulforhodamine B assay; format: functional; settings: HCT-15, 48 h; outline: as §1
SK-MEL-2 = test: Growth inhibition of human SK-MEL-2 cells after 48 hrs by sulforhodamine B assay; format: functional; settings: SK-MEL-2, 48 h; outline: as §1
SF-268 = test: Growth inhibition of human SF268 cells after 48 hrs by sulforhodamine B assay; format: functional; settings: SF-268, 48 h; outline: as §1
SK-OV-3 = test: Growth inhibition of human SKOV3 cells after 48 hrs by sulforhodamine B assay; format: functional; settings: SK-OV-3, 48 h; outline: as §1
SW-620 = test: Growth inhibition of human SW620 cells after 48 hrs by sulforhodamine B assay; format: functional; settings: SW-620, 48 h; outline: as §2
UACC-62 = test: Growth inhibition of human UACC62 cells after 48 hrs by sulforhodamine B assay; format: functional; settings: UACC-62, 48 h; outline: as §2
A549 = test: Growth inhibition of human A549 cells after 48 hrs by sulforhodamine B assay; format: functional; settings: A549, 48 h; outline: as §1
HCT-116 = test: Growth inhibition of human HCT116 cells after 48 hrs by sulforhodamine B assay; format: functional; settings: HCT-116, 48 h; outline: as §1
U-251 = test: Growth inhibition of human U251 cells after 48 hrs by sulforhodamine B assay; format: functional; settings: U-251, 48 h; outline: as §2
ACHN = test: Growth inhibition of human ACHN cells after 48 hrs by sulforhodamine B assay; format: functional; outline: as §1
NCI-H460 = test: Growth inhibition of human NCI-H460 cells after 48 hrs by sulforhodamine B assay; format: functional; settings: NCI-H460, 48 h; outline: as §1
NCI/ADR-RES = test: Growth inhibition of human NCI/ADR-RES cells after 48 hrs by sulforhodamine B assay; format: functional; outline: as §1
SNB-19 = test: Growth inhibition of human SNB19 cells after 48 hrs by sulforhodamine B assay; format: functional; settings: SNB-19, 48 h; outline: as §2
OVCAR-3 = test: Growth inhibition of human OVCAR-3 cells after 48 hrs by sulforhodamine B assay; format: functional; settings: OVCAR-3, 48 h; outline: as §1
NCI-H23 = test: Growth inhibition of human NCI-H23 cells after 48 hrs by sulforhodamine B assay; format: functional; settings: NCI-H23, 48 h; outline: as §1
BT-549 = test: Growth inhibition of human BT549 cells after 48 hrs by sulforhodamine B assay; format: functional; settings: BT-549, 48 h; outline: as §1
NCI-H226 = test: Growth inhibition of human NCI-H226 cells after 48 hrs by sulforhodamine B assay; format: functional; settings: NCI-H226, 48 h; outline: as §1
RXF 393 = test: Growth inhibition of human RXF393 cells after 48 hrs by sulforhodamine B assay; format: functional; settings: RXF 393, 48 h; outline: as §1
SF-539 = test: Growth inhibition of human SF539 cells after 48 hrs by sulforhodamine B assay; format: functional; settings: SF-539, 48 h; outline: as §1
[2] = Growth inhibition of human […] cells after 48 hrs by sulforhodamine B assay; format: functional; outline: as §1
LOX IMVI = test: Growth inhibition of human LOXIMVI cells after 48 hrs by sulforhodamine B assay; format: functional; outline: as §1
M14 = test: Growth inhibition of human M14 cells after 48 hrs by sulforhodamine B assay; format: functional; settings: M14, 48 h; outline: as §1

## O=C(c1cccs1)N1CCN(C(=O)c2cccs2)C1=S
HOP-92
  GI50: 7.2 µM
MOLT-4
  GI50: 3.2 µM
A498
  GI50: 15.1 µM
MT4
  IC50: 11 µM
[1]
  GI50: 16.6 µM
Malme-3M
  GI50: 10.3 µM
MDA-MB-435
  GI50: 2.8 µM
MDA-MB-231
  GI50: 9.4 µM
COLO 205
  GI50: 7.7 µM
UACC-257
  GI50: 7.5 µM
TK-10
  GI50: 5.4 µM
NCI-H322M
  GI50: 15.5 µM
SF-295
  GI50: 16.7 µM
T47D
  GI50: 4.6 µM
HL-60(TB)
  GI50: 2.2 µM
OVCAR-8
  GI50: 5.3 µM
OVCAR-4
  GI50: 18.8 µM
HT-29
  GI50: 11.9 µM
SNB-75
  GI50: 1.4 µM
HCT-15
  GI50: 5.3 µM
SK-MEL-2
  GI50: 12.6 µM
SF-268
  GI50: 8.2 µM
SK-OV-3
  GI50: 15.9 µM
SW-620
  GI50: 4.8 µM
UACC-62
  GI50: 12.3 µM
A549
  GI50: 4 µM
HCT-116
  GI50: 11.4 µM
U-251
  GI50: 7.9 µM
ACHN
  GI50: 15 µM
NCI-H460
  GI50: 18.7 µM
NCI/ADR-RES
  GI50: 19.1 µM
SNB-19
  GI50: 14.4 µM
OVCAR-3
  GI50: 3.5 µM
NCI-H23
  GI50: 10.6 µM
BT-549
  GI50: 10 µM
NCI-H226
  GI50: 15.9 µM
RXF 393
  GI50: 2.9 µM
SF-539
  GI50: 1.8 µM
[2]
  GI50: 1.2 µM
LOX IMVI
  GI50: 2.9 µM
M14
  GI50: 3.6 µM

## COc1cc(C(=O)N2CCN(C=O)C2=S)cc(OC)c1OC
HOP-92
  GI50: 9.3 µM
MOLT-4
  GI50: 29.4 µM
A498
  GI50: 20.5 µM
MT4
  IC50: 13 µM
[1]
  GI50: 27.6 µM
Malme-3M
  GI50: 24.3 µM
MDA-MB-435
  GI50: 15.5 µM
MDA-MB-231
  GI50: 21.5 µM
COLO 205
  GI50: 20.2 µM
UACC-257
  GI50: 19.9 µM
TK-10
  GI50: 17.1 µM
NCI-H322M
  GI50: 24.8 µM
SF-295
  GI50: 29.3 µM
T47D
  GI50: 20.7 µM
HL-60(TB)
  GI50: 23.4 µM
OVCAR-8
  GI50: 24 µM
OVCAR-4
  GI50: 24.1 µM
HT-29
  GI50: 26.7 µM
SNB-75
  GI50: 10.9 µM
HCT-15
  GI50: 25.6 µM
SK-MEL-2
  GI50: 19.9 µM
SF-268
  GI50: 21.4 µM
SK-OV-3
  GI50: 21.9 µM
SW-620
  GI50: 26.8 µM
UACC-62
  GI50: 15.8 µM
A549
  GI50: 33.2 µM
HCT-116
  GI50: 35.6 µM
U-251
  GI50: 16.4 µM
ACHN
  GI50: 20.1 µM
NCI-H460
  GI50: 34 µM
NCI/ADR-RES
  GI50: 36.1 µM
SNB-19
  GI50: 28.5 µM
OVCAR-3
  GI50: 16.9 µM
NCI-H23
  GI50: 25.9 µM
BT-549
  GI50: 25 µM
NCI-H226
  GI50: 35.9 µM
RXF 393
  GI50: 16.1 µM
SF-539
  GI50: 21.3 µM
[2]
  GI50: 7.3 µM
LOX IMVI
  GI50: 16.4 µM
M14
  GI50: 20.6 µM
